Tests used:
[1] = target: Somatostatin receptor type 5 (Homo sapiens, UniProt P35346); assay: The compound was tested for binding affinity against human Somatostatin receptor type 5
Method in brief: (§1)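 Membranes from CHO-K1 cells transfected with the cloned human receptor. Terminated by filtration on PEI-soaked GF/C filters. Nonspecific binding defined with 1.0 μM SRIF. Mean ± SEM; single values are from one experiment.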

[2] = target: Somatostatin receptor type 2 (Homo sapiens, UniProt P30874); assay: The compound was tested for binding affinity against human Somatostatin receptor type 2
Method in brief: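 Membranes from CHO-K1 cells transfected with the cloned human sst2. Incubated 30 min at 37 °C with 0.05 nM [125I]MK-678 in HEPES pH 7.4 with BSA, MgCl2, Trasylol, bacitracin and PMSF. Filtration on PEI-soaked GF/C filters. Nonspecific binding defined with 1.0 μM SRIF. Mean ± SEM; single values are from one experiment.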

[3] = target: Somatostatin receptor type 4 (Homo sapiens, UniProt P31391); assay: The compound was tested for binding affinity against human Somatostatin receptor type 4
Method in brief: (§2)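 CHO-K1 cells stably transfected (calcium phosphate) with cloned human sst3 or sst4. Membranes made in ice-cold 50 mM Tris-HCl, resuspended in 10 mM Tris-HCl, then incubated 30 min at 37 °C with 0.05 nM [125I]Tyr11-SRIF in HEPES pH 7.4 with BSA, MgCl2 and protease inhibitors. Filtered on GF/C; nonspecific binding with 1.0 µM SRIF. Mean ± SEM, or one experiment.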

[4] = target: Somatostatin receptor type 1 (Homo sapiens, UniProt P30872); assay: The compound was tested for binding affinity against human Somatostatin receptor type 1; method in brief: as §1
[5] = target: Somatostatin receptor type 3 (Homo sapiens, UniProt P32745); assay: The compound was tested for binding affinity against human Somatostatin receptor type 3; method in brief: as §2
Somatostatin receptor type 3, sequence (P32745 whole entry): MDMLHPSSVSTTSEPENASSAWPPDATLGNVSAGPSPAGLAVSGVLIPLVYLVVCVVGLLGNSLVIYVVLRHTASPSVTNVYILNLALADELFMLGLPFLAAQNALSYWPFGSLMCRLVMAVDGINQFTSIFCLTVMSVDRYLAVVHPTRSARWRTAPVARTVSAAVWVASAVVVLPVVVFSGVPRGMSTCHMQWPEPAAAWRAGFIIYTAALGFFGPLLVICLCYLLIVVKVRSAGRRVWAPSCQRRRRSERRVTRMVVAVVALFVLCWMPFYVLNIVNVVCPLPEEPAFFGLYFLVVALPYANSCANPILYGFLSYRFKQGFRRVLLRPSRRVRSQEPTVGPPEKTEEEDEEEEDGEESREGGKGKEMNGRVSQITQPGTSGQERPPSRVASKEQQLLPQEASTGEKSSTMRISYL

Somatostatin receptor type 1, sequence (P30872 whole entry): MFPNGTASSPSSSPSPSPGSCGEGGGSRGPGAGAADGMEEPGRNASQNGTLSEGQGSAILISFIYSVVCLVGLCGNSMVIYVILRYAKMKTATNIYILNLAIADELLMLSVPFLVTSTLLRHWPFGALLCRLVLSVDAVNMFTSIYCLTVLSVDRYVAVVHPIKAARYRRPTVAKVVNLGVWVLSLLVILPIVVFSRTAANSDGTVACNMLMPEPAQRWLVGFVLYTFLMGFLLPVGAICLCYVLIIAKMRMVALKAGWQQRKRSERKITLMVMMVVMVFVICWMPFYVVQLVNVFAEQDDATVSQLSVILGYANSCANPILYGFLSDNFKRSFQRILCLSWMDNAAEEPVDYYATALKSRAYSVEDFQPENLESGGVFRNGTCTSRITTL
Somatostatin receptor type 5, sequence (P35346 whole entry): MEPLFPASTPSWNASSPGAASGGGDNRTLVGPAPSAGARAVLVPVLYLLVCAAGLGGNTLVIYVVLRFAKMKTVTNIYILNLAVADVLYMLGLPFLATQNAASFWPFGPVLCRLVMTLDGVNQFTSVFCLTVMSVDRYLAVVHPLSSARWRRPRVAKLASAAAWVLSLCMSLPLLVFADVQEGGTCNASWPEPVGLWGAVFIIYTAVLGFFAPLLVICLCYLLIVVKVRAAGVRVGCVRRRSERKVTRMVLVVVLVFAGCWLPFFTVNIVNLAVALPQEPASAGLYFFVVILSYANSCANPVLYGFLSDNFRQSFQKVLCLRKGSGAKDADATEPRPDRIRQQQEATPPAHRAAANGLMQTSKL
Somatostatin receptor type 2, sequence (P30874 whole entry): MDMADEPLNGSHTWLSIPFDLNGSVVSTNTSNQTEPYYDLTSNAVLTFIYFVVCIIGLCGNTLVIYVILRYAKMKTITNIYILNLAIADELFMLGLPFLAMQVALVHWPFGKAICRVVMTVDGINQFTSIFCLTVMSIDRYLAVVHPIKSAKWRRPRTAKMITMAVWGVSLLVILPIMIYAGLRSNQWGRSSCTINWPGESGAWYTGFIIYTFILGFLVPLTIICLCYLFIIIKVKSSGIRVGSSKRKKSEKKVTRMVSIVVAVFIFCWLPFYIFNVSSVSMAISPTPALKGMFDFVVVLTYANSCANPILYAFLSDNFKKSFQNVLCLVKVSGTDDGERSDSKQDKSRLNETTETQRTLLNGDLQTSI
Somatostatin receptor type 4, sequence (P31391 whole entry): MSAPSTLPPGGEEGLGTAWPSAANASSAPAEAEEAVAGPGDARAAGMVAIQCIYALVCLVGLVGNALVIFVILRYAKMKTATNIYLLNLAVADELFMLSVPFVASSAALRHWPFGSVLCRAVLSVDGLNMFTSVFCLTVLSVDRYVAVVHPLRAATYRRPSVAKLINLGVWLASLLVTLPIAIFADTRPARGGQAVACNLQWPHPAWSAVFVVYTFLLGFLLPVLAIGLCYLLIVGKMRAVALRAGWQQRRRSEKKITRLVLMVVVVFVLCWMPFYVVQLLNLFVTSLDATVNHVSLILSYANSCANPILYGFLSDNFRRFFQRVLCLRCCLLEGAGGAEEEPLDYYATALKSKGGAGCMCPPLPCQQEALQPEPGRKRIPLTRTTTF

| Compound | Ki [1] [nM] | Ki [2] [nM] | Ki [3] [nM] | Ki [4] [nM] | Ki [5] [nM] |
| --- | --- | --- | --- | --- | --- |
| CC[C@H](C)[C@@H]1NC(=O)[C@H](CCCCN)NC(=O)[C@@H](Cc2c[nH]c3ccccc23)NC(=O)[C@H](Cc2ccc(O)cc2)NC(=O)[C@H](NC(=O)[C@@H](N)Cc2ccc(-c3ccccc3)cc2)CSSC[C@@H](C(=O)N[C@@H](Cc2ccc(-c3ccccc3)cc2)C(N)=O)NC1=O | 689 | 2230 | > 1000 | > 1000 | 1350 |
| NCCCC[C@@H]1NC(=O)[C@@H](Cc2c[nH]c3ccccc23)NC(=O)[C@H](Cc2cccnc2)NC(=O)[C@H](NC(=O)[C@@H](N)Cc2ccc3ccccc3c2)CSSC[C@@H](C(=O)N[C@@H](Cc2ccc3ccccc3c2)C(N)=O)NC(=O)CNC1=O | 382 | 163 | 1570 | 413 | 192 |
| CC(C)C[C@@H]1NC(=O)[C@H](CCCCN)NC(=O)[C@@H](Cc2c[nH]c3ccccc23)NC(=O)[C@H](Cc2cccnc2)NC(=O)[C@H](NC(=O)[C@@H](N)Cc2ccc3ccccc3c2)CSSC[C@@H](C(=O)N[C@@H](Cc2ccc3ccccc3c2)C(N)=O)NC1=O | 968 | 543 | 728 | 415 | 243 |
| CC(C)[C@@H]1NC(=O)[C@H](CCCCN)NC(=O)[C@@H](Cc2c[nH]c3ccccc23)NC(=O)[C@H](Cc2cccnc2)NC(=O)[C@H](NC(=O)[C@@H](N)Cc2c(F)c(F)c(F)c(F)c2F)CSSC[C@@H](C(=O)N[C@@H](Cc2c(F)c(F)c(F)c(F)c2F)C(N)=O)NC1=O | 960 | 633 | 176 | 525 | 111 |
| CC(C)[C@@H]1NC(=O)[C@H](CCCCN)NC(=O)[C@@H](Cc2c[nH]c3ccccc23)NC(=O)[C@H](Cc2ccccn2)NC(=O)[C@H](NC(=O)[C@@H](N)Cc2c(F)c(F)c(F)c(F)c2F)CSSC[C@@H](C(=O)N[C@@H](Cc2c(F)c(F)c(F)c(F)c2F)C(N)=O)NC1=O | 918 | > 1000 | – | 568 | 170 |
| CC(C)[C@@H]1NC(=O)[C@H](CCCCN)NC(=O)[C@@H](Cc2c[nH]c3ccccc23)NC(=O)[C@H](Cc2cccnc2)NC(=O)[C@H](NC(=O)[C@@H](N)Cc2ccccc2F)CSSC[C@@H](C(=O)N[C@@H](Cc2ccccc2F)C(N)=O)NC1=O | 1580 | 241 | > 1000 | 186 | 385 |
| CC(C)[C@@H]1NC(=O)[C@H](CCCCN)NC(=O)[C@@H](Cc2c[nH]c3ccccc23)NC(=O)[C@@H](Cc2ccccn2)NC(=O)[C@H](NC(=O)[C@@H](N)Cc2c(F)c(F)c(F)c(F)c2F)CSSC[C@@H](C(=O)N[C@@H](Cc2c(F)c(F)c(F)c(F)c2F)C(N)=O)NC1=O | 1380 | 692 | – | 34 | 93 |
| C[C@@H](O)[C@@H]1NC(=O)[C@H](CCCCN)NC(=O)[C@@H](Cc2c[nH]c3ccccc23)NC(=O)[C@H](Cc2ccccn2)NC(=O)C(NC(=O)[C@@H](N)Cc2ccc(Cl)cc2)CSSCC(C(=O)N[C@@H](Cc2ccc3ccccc3c2)C(N)=O)NC1=O (stereo in doubt) | 204 | 233 | – | 1690 | 108 |
| C[C@@H](O)[C@@H]1NC(=O)[C@H](CCCCN)NC(=O)[C@@H](Cc2c[nH]c3ccccc23)NC(=O)[C@@H](Cc2cccnc2)NC(=O)C(NC(=O)[C@@H](N)Cc2ccc(Cl)cc2)CSSCC(C(=O)N[C@@H](Cc2ccc3ccccc3c2)C(N)=O)NC1=O (stereo in doubt) | – | – | > 1000 | – | – |
| CC(C)(C)C[C@@H]1NC(=O)[C@H](CCCCN)NC(=O)[C@@H](Cc2c[nH]c3ccccc23)NC(=O)[C@H](Cc2cccnc2)NC(=O)C(NC(=O)[C@@H](N)Cc2ccc(Cl)cc2)CSSCC(C(=O)N[C@@H](Cc2ccc3ccccc3c2)C(N)=O)NC1=O (stereo in doubt) | 110 | 166 | – | 238 | 175 |

Continued by falling Ki [2], values first:

| Ki [1] [nM] | Ki [2] [nM] | Ki [3] [nM] | Ki [4] [nM] | Ki [5] [nM] | Compound |
| --- | --- | --- | --- | --- | --- |
| 748 | 117 | > 1000 | 82 | 495 | CC(C)[C@@H]1NC(=O)[C@H](CCCCN)NC(=O)[C@@H](Cc2c[nH]c3ccccc23)NC(=O)[C@H](Cc2cccnc2)NC(=O)[C@H](NC(=O)[C@@H](N)Cc2cccc(F)c2)CSSC[C@@H](C(=O)N[C@@H](Cc2cccc(F)c2)C(N)=O)NC1=O |
| 694 | 106 | > 1000 | > 1000 | 838 | CC(C)[C@@H]1NC(=O)[C@H](CCCCN)NC(=O)[C@@H](Cc2c[nH]c3ccccc23)NC(=O)[C@H](Cc2cccnc2)NC(=O)[C@H](NC(=O)[C@H](N)Cc2ccc(F)cc2)CSSC[C@@H](C(=O)N[C@H](Cc2ccc(F)cc2)C(N)=O)NC1=O |
| 304 | 99 | > 1000 | > 1000 | 103 | CC(C)[C@@H]1NC(=O)[C@H](CCCCN)NC(=O)[C@@H](Cc2c[nH]c3ccccc23)NC(=O)[C@H](Cc2cccnc2)NC(=O)[C@H](NC(=O)[C@@H](N)Cc2ccc(C#N)cc2)CSSC[C@@H](C(=O)N[C@@H](Cc2ccc(C#N)cc2)C(N)=O)NC1=O |
| 524 | 81 | > 1000 | 348 | 171 | CC(C)[C@@H]1NC(=O)[C@H](CCCCN)NC(=O)[C@@H](Cc2c[nH]c3ccccc23)NC(=O)[C@H](Cc2cccnc2)NC(=O)[C@H](NC(=O)[C@@H](N)Cc2ccc3ccccc3c2)CSSC[C@@H](C(=O)N[C@@H](Cc2ccc3ccccc3c2)C(N)=O)NC1=O |
| 153 | 56 | 2880 | > 1000 | 1190 | CC(C)(C)[C@@H]1NC(=O)[C@H](CCCCN)NC(=O)[C@@H](Cc2c[nH]c3ccccc23)NC(=O)[C@H](Cc2cccnc2)NC(=O)[C@H](NC(=O)[C@H](N)Cc2ccc(Cl)cc2)CSSC[C@@H](C(=O)N[C@H](Cc2ccc(Cl)cc2)C(N)=O)NC1=O |
| – | 51 | > 1000 | 443 | 290 | C[C@@H](O)[C@@H]1NC(=O)[C@H](CCCCN)NC(=O)[C@@H](Cc2c[nH]c3ccccc23)NC(=O)[C@H](Cc2ccccc2)NC(=O)[C@H](NC(=O)[C@@H](N)Cc2ccc(Cl)cc2)CSSC[C@@H](C(=O)N[C@@H](Cc2ccc3ccccc3c2)C(N)=O)NC1=O |
| 139 | 32 | 301 | > 1000 | 51 | CC(C)[C@@H]1NC(=O)[C@H](CCCCN)NC(=O)[C@@H](Cc2c[nH]c3ccccc23)NC(=O)[C@H](Cc2cccnc2)NC(=O)[C@H](NC(=O)[C@@H](N)Cc2ccc(Cl)cc2)CSSC[C@@H](C(=O)N[C@@H](Cc2ccc(Cl)cc2)C(N)=O)NC1=O |
| – | 19 | 1640 | > 1000 | 58 | CC(C)(C)[C@@H]1NC(=O)[C@H](CCCCN)NC(=O)[C@@H](Cc2c[nH]c3ccccc23)NC(=O)[C@H](Cc2cccnc2)NC(=O)[C@H](NC(=O)[C@@H](N)Cc2ccc(Cl)cc2)CSSC[C@@H](C(=O)N[C@@H](Cc2ccc(Cl)cc2)C(N)=O)NC1=O |
| 66 | 16 | 3310 | 374 | 57 | CC(C)[C@@H]1NC(=O)[C@H](CCCCN)NC(=O)[C@@H](Cc2c[nH]c3ccccc23)NC(=O)[C@H](Cc2cccnc2)NC(=O)[C@H](NC(=O)[C@@H](N)Cc2ccc(Br)cc2)CSSC[C@@H](C(=O)N[C@@H](Cc2ccc(Br)cc2)C(N)=O)NC1=O |

Reference: ChEMBL document CHEMBL1132220 (J Med Chem, 1999)
